Data from ChEMBL document CHEMBL1139239, “A series of cationic sterol lipids with gene transfer and bactericidal activity” (Bioorg Med Chem, 2009).
Values after ≈ are worked out from the molar mass of the structure shown. Values belong to the molecule of their own block, whether it stands above or below them. Active and inactive are the calls of the source. No cut-off for these calls is given here.

Legend:
[1] = test system: Bacillus subtilis; test: Antibacterial activity against Bacillus subtilis ATCC 6051 after 20 hrs; format: functional
Summary of the method: (§1)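 Broth microdilution MIC: exponential-phase bacteria at 10^5 to 10^6 CFU/ml in Mueller-Hinton broth. Compound serial dilutions made in PBS and mixed 1:1 by volume with the cells, so broth is 50% v/v. Incubated 20 hours at 37°C, and the minimum inhibitory concentration was recorded.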

[2] = test system: Escherichia coli; test: Antibacterial activity against Escherichia coli MG1655 after 20 hrs; format: functional; summary of the method: as §1
[3] = Therapeutic index, ratio of MHC for RBC to MIC for Escherichia coli MG1655; conditions: red blood cells (RBC); read-out: TI
Summary of the method: (§2)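 Ratio of MHC to MIC. MIC: exponential-phase B. subtilis ATC6051 or E. coli MG1655 at 10^5–10^6 CFU/ml in Mueller-Hinton broth, mixed 1:1 with serial dilutions in PBS (50% v/v broth), 20 h at 37°C. MHC: lowest concentration giving ≥2% lysis of washed donor red cells after 1 h at 37°C.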

[4] = Therapeutic index, ratio of MHC for RBC to MIC for Bacillus subtilis ATCC 6051; conditions: red blood cells (RBC); read-out: TI; summary of the method: as §2
[5] = Toxicity against RBC assessed as hemolytic activity at 2 mM; format: cell-based; conditions: erythrocyte, 2000 µM
Summary of the method: (§3)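 Donor whole blood in heparin/ACD was chilled to 4°C, pelleted at 1000g and washed three times in phosphate/NaCl/HEPES buffer, then resuspended in PBS. Cells were mixed 1:1 with serial dilutions in PBS and held 1 h at 37°C, then spun. Diluted supernatant was read at 540 nm against buffer, with percent lysis set against 1% Triton X-100.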

[6] = Toxicity against RBC assessed as hemolytic activity; format: cell-based; conditions: erythrocyte; summary of the method: as §3
[7] = Toxicity against RBC assessed as hemolytic activity at 1 to 2 mM; format: cell-based, Erythrocyte; conditions: red blood cells (RBC); read-out: Activity; summary of the method: as §3
[8] = test system: Bacillus subtilis; test: Antibacterial activity against Bacillus subtilis ATCC 6051 at 20 uM after 4 hrs; format: functional, organism-based; conditions: ATC6051
Summary of the method: (§4)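 Killing assay: exponential-phase bacteria suspended in PBS at 10^5–10^6 CFU/ml and preincubated for 1 hour at 37°C. Compound added and exposure lasted 4 hours. Samples were taken, diluted in four ten-fold steps in PBS and plated on agar overnight at 37°C. Colonies were counted manually and averages plotted on a log scale.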

[9] = test system: Escherichia coli; test: Antibacterial activity against Escherichia coli MG1655 at 20 uM after 4 hrs; format: functional, organism-based; conditions: 50 uM, in the assay text read “50 uM” for “20 uM”; summary of the method: as §4
[10] = Toxicity against bovine BAEC cells; format: cell-based, Bos taurus; conditions: cattle
Summary of the method: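 Bovine aortic endothelial cells, passage 4–15, grown in DMEM with 10% FBS. Lipoplexes made with or without DOPE at several charge ratios up to 12 were added in serum-free OptiMem for 2 h at 37°C, then replaced with growth medium. About 20 h later, viability was read as ATP luminescence (CellTiter-Glo, 30 min), normalised to naked plasmid DNA, n = 8.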

MIC ([1]; ATC6051): 1 µM
MIC [2]: 6 µM
Molecule: POLYMYXIN B

Molecule: C[C@H](CCC(=O)NCCCNCCCCNCCCNC(=O)CC[C@H](C)[C@@H]1CC[C@@H]2[C@@H]3[C@@H](C[C@@H](O)[C@]21C)[C@]1(C)CC[C@H](O)C[C@@H]1C[C@@H]3O)[C@H]1CC[C@H]2[C@@H]3[C@H](O)C[C@@H]4C[C@H](O)CC[C@]4(C)[C@H]3C[C@H](O)[C@]12C
MIC ([1]; ATC6051, 20 h): 4 µM (≈ 3.93 µg/mL)
MIC ([2]; MG1655, 20 h): 16 µM (≈ 15.7 µg/mL)
selectivity ratio [3]: 15
selectivity ratio [4]: 61
Activity [5]: Toxic
MHC [6]: 250 µM

Molecule: C[C@H](CCC(=O)NCCCNCCCCNCCCN)[C@H]1CC[C@H]2[C@@H]3[C@H](O)C[C@@H]4C[C@H](O)CC[C@]4(C)[C@H]3C[C@H](O)[C@]12C
MIC ([1]; ATC6051, 20 h): > 432 µM
MIC ([2]; MG1655, 20 h): > 432 µM
hemolysis at up to 2000 µM [7]: 30%
selectivity ratio [3]: < 1
selectivity ratio [4]: < 1
MHC [6]: 500 µM

Molecule: C[C@H](CCC(=O)NCCCNCCCCNCCCN)[C@H]1CCC2=C3CC[C@@H]4C[C@H](O)CC[C@]4(C)[C@H]3C[C@H](O)[C@@]21C
MIC ([1]; ATC6051, 20 h): 28 µM (≈ 16.1 µg/mL)
MIC ([2]; MG1655, 20 h): 111 µM (≈ 63.8 µg/mL)
Activity [8]: Active
Activity [9]: Active
hemolysis at up to 2000 µM [7]: 30%
selectivity ratio [3]: 5
selectivity ratio [4]: 18
MHC [6]: 500 µM

Molecule: C[C@H](CCC(=O)NCCCNCCCCNCCCN)[C@H]1CC[C@H]2[C@@H]3CC=C4C[C@@H](O)CC[C@]4(C)[C@H]3CC[C@]12C
MIC ([1]; ATC6051, 20 h): 57 µM (≈ 31.9 µg/mL)
MIC ([2]; MG1655, 20 h): 115 µM (≈ 64.3 µg/mL)
Activity [10]: Toxic
hemolysis at up to 2000 µM [7]: 30%
selectivity ratio [3]: 9
selectivity ratio [4]: 18
MHC [6]: 1000 µM

Molecule: C[C@H](CCC(=O)NCCCNCCCCNCCCN)[C@H]1CC[C@H]2[C@@H]3CC[C@@H]4C[C@H](O)CC[C@]4(C)[C@H]3CC[C@]12C
MIC ([1]; ATC6051, 20 h): 57 µM (≈ 32 µg/mL)
MIC ([2]; MG1655, 20 h): 228 µM (≈ 128 µg/mL)
Activity [8]: Active
Activity [9]: Active
hemolysis at up to 2000 µM [7]: 30%
selectivity ratio [3]: 2
selectivity ratio [4]: 9
MHC [6]: 500 µM
